In the library only some 2.3% were active in any assay of this set; here they are far more common.
F508del corr: CFTR F508del correction in bronchial cells; CFBE cells, YFP halide quenching; stimulated with forskolin plus potentiator P3; % fluorescence drop versus neutral controls; activity (quench increase), % at 7.58 µM; 350,000 compounds, 0.36% hits;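 active = mean added fluorescence quench of at least 8% versus neutral control, with both replicates also reaching 8%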;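 also: cells transiently co-express mutant CFTR-F508del with the halide-sensitive YFP; corrector assay measuring rescue of mutant channel to the surface after 24 h compound exposure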
PGC1a acetyl inh: modulators of PGC1a acetylation | AID 651687 | inhibition, % at 15.6 µM | 350,000 compounds, 0.17% hits | U2OS PGC1a acetylation, AlphaScreen anti-acetyl-lysine; with virally co-expressed GCN5 acetyltransferase;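 active = every replicate shows inhibition of at least 40%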;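 also: 0% = neutral control wells and 100% = positive control wells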
PAX8 reporter: inhibitors of PAX8 transcriptional activity in RMG-I cells; RMG-I TPO-luciferase reporter, SteadyGlo, 24 h; inhibition, % at 12.6 µM; 360,000 compounds, 1.2% hits; AID 652154;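 active = mean replicate inhibition at least 60% with every replicate also reaching 60%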;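 also: luciferase light reporting Pax8 driven TPO promoter activity; plate controls were median of neutral control wells for no effect and mitoxantrone controls for full effect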
EWS-Fli block: blocks EWS/Fli oncoprotein-driven transcription; A673 NR0B1-luciferase reporter, viability-normalised; AID 651661; inhibition, % at 12.6 µM; 350,000 compounds, 0.67% hits;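 active = mean inhibition of at least 50% after viability correction, with every replicate also passing that limit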;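 also: firefly luciferase signal divided by Alamar Blue viability fluorescence both relative to DMSO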
FN deposit inh: fibronectin deposition inhibition. 350,000 compounds, 0.086% hits. AH1F fibroblasts, Alexa488-fibronectin deposition fluorescence, overnight. inhibition, % at 12.6 µM;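 active = mean inhibition across replicates of 30% or more, regardless of how many single replicates reach that level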;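 also: positive control wells lacked labelled fibronectin entirely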
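material = AH1F fibroblast monolayer depositing Alexa488-labelled fibronectin into matrix | amount = 10000 AH1F cells/well | buffer or medium = DMEM plus 2% serum, read in PBS | incubation = 1 h cell adhesion before compound, then overnight fibronectin incubation | detection = fluorescence at 485 nm excitation, 525 nm emission | evaluation = percent inhibition as loss of matrix-bound fibronectin fluorescence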
HIV Env fusion: HIV envelope-mediated fusion inhibition; HeLa-JRFL Env/CEM21 cell fusion, luciferase; inhibition, % at 12.3 µM; 360,000 compounds, 1.1% hits;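 active = mean replicate inhibition score of at least 50 and every replicate individually at or above 50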;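 also: 0% = plate neutral controls and 100% = maraviroc near 300 nM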
An asterisk follows results filed as active; [ ] = dose if it differs, or a comment.

What do the screens show for `CCOc1ccc(C2CC(c3ccccc3C)n3nc(N)nc3N2)cc1` (stereo not drawn)?
F508del corr: -13.0; PGC1a acetyl inh: 6.1; PAX8 reporter: -8.9; EWS-Fli block: 0.8; FN deposit inh: -10.4; HIV Env fusion: 64.7*

How did N=c1c2c(-c3ccccc3)c(-c3ccccc3)n(Cc3ccco3)c2ncn1CCCn1ccnc1 do in these assays?
PAX8 reporter: 30.1; EWS-Fli block: 13.8; FN deposit inh: 12.6; HIV Env fusion: 24.6

Results for C[n+]1c2n(c3ccccc31)N=C(c1ccc(Cl)cc1)CS2 ?
PAX8 reporter: 28.6; FN deposit inh: 6.9; HIV Env fusion: 32.6

What do the screens show for `C/C=C/c1ccc(OCCOc2cc(C=O)ccc2OC)c(OC)c1`?
PAX8 reporter: -124.0; FN deposit inh: -10.2

What do the screens show for `CCOC(=O)c1ccc(NC(=O)c2ccccc2[N+](=O)[O-])cc1`?
PGC1a acetyl inh: -4.4; PAX8 reporter: -59.0; FN deposit inh: -2.3; HIV Env fusion: -7.9

Results for C[C@H](CO)N1C[C@H](C)[C@@H](CN(C)Cc2ccc(C(F)(F)F)cc2)Oc2ccc(NS(=O)(=O)c3ccc(Cl)cc3)cc2CC1=O ?
F508del corr: 5.2; PGC1a acetyl inh: -11.0; PAX8 reporter: 101.9*; EWS-Fli block: 40.0; FN deposit inh: -11.6; HIV Env fusion: 69.0*[16.7 µM]

How did COc1ccc2c3c([nH]c2c1)[C@H](CO)N(Cc1ccccn1)CC31CN(C(C)=O)C1 do in these assays?
F508del corr: -0.7; PGC1a acetyl inh: -1.7; EWS-Fli block: 3.0

What do the screens show for `COc1ccccc1CNc1nc(NCc2ccc3occc3c2)c2sccc2n1`?
F508del corr: 8.0; PAX8 reporter: 37.1; EWS-Fli block: 21.3; FN deposit inh: -10.3; HIV Env fusion: 57.5*

How did CC1CN(C(=O)Nc2ccccc2)c2ccccc2-[n+]2ccsc21 (stereo not drawn) do in these assays?
PAX8 reporter: 4.1; FN deposit inh: 1.2; HIV Env fusion: -47.1

What do the screens show for `O=C(Nc1cccc(C(F)(F)F)c1)Nc1ccc(N2CCCC2)c(S(=O)(=O)Nc2ccccc2Cl)c1`?
PAX8 reporter: 89.6*; FN deposit inh: -2.7; HIV Env fusion: inconclusive

What do the screens show for `CCCCc1nnc(NC(=O)CCS(=O)(=O)c2ccc(C)cc2)s1`?
F508del corr: -6.7; PAX8 reporter: 78.8*; EWS-Fli block: -23.9; FN deposit inh: 2.8; HIV Env fusion: 4.3

How did O=C(Nc1cccc(Br)c1)Oc1cccc2cccnc12 do in these assays?
F508del corr: -1.7; PAX8 reporter: 10.6; EWS-Fli block: -7.9; FN deposit inh: -4.0; HIV Env fusion: 14.1

Results for CCCn1nc(C(=O)Nc2nc(-c3ccccn3)cs2)c2ccccc2c1=O ?
F508del corr: 5.7; PGC1a acetyl inh: 12.8; PAX8 reporter: 73.8*; EWS-Fli block: 11.1; FN deposit inh: 0.8; HIV Env fusion: 5.5

How did N/C(=N\OC(=O)c1ccccc1Cl)c1ccccn1 do in these assays?
F508del corr: -0.4; PGC1a acetyl inh: 8.1; EWS-Fli block: 54.3*

Results for Cn1nc(CC(=O)Nc2ccc3c(c2)CCC3)c2ccccc2c1=O ?
PAX8 reporter: -11.0; FN deposit inh: 1.1; HIV Env fusion: 78.8*

Results for CCC(=O)N1CC2(CCN(Cc3cncnc3)CC2)c2c([nH]c3cc(OC)ccc23)[C@H]1CO ?
F508del corr: -3.0; PGC1a acetyl inh: 1.7; EWS-Fli block: 29.7

How did C[C@H](CO)N1C[C@H](C)[C@H](CN(C)C(=O)c2ccccc2F)Oc2cc(-c3ccccc3)ccc2S1(=O)=O do in these assays?
F508del corr: 0.5; PGC1a acetyl inh: -11.1; EWS-Fli block: 0.5; FN deposit inh: -9.3; HIV Env fusion: 21.4[16.7 µM]

Results for Cn1nnnc1Sc1ncnc2scc(-c3ccc(F)cc3)c12 ?
PGC1a acetyl inh: -21.0; PAX8 reporter: 108.1*; HIV Env fusion: 83.5*

How did CC(C)c1ccccc1-n1c(SCC(=O)N2CCc3ccccc3C2)nc2ccccc2c1=O do in these assays?
F508del corr: 0.4; PAX8 reporter: 7.0; EWS-Fli block: 13.3; FN deposit inh: -12.5; HIV Env fusion: 59.9*

What do the screens show for `CCSc1ncc(Cl)c(C(=O)Nc2ccc(S(N)(=O)=O)cc2)n1`?
F508del corr: 1.9; PGC1a acetyl inh: 6.0; PAX8 reporter: 70.4*; EWS-Fli block: 17.6; FN deposit inh: 1.3; HIV Env fusion: 11.5

What do the screens show for `CCOC(=O)CN(C(=O)CSc1nnnn1C)c1ccccc1`?
F508del corr: 1.9; PGC1a acetyl inh: -8.1; PAX8 reporter: 15.7; EWS-Fli block: 0.2; FN deposit inh: 5.6; HIV Env fusion: 70.7*

What do the screens show for `C[C@H]1CN([C@@H](C)CO)C(=O)c2cccc(NC(=O)c3cnccn3)c2O[C@H]1CN(C)Cc1ccc(-c2ccccc2)cc1`?
F508del corr: 3.7; PGC1a acetyl inh: -5.3; PAX8 reporter: 26.9; EWS-Fli block: 1.3

How did C[C@@H]1CN([C@@H](C)CO)C(=O)Cc2cc(NS(C)(=O)=O)ccc2O[C@@H]1CN(C)Cc1ccc(C(=O)O)cc1 do in these assays?
F508del corr: 2.1; PGC1a acetyl inh: 1.2; PAX8 reporter: -19.3; EWS-Fli block: 0.5; HIV Env fusion: 1.2[16.7 µM]

Results for CCCN(C)C[C@@H]1Oc2ncc(-c3ccccc3F)cc2C(=O)N([C@H](C)CO)C[C@@H]1C ?
F508del corr: 4.3; PGC1a acetyl inh: -10.7; EWS-Fli block: -2.9; HIV Env fusion: 6.2[16.7 µM]

Results for COc1ccc(CNC(=O)C[C@@H]2C[C@@H]3c4cc(NS(C)(=O)=O)ccc4O[C@@H]3[C@H](CO)O2)cc1 ?
F508del corr: 0.9; PGC1a acetyl inh: -3.2; EWS-Fli block: -0.5; FN deposit inh: 1.1

What do the screens show for `COc1ccc(NC(=O)N2CCCCN3[C@@H](CO)[C@@H](c4ccc(C5=CCCC5)cc4)[C@@H]3C2)cc1`?
F508del corr: -3.8; PGC1a acetyl inh: -49.0; PAX8 reporter: 81.8*; EWS-Fli block: 4.3

How did COc1ccc(NC(=O)Nc2ccc3c(c2)CC(=O)N([C@@H](C)CO)C[C@@H](C)[C@@H](CN(C)Cc2ccc(Oc4ccccc4)cc2)O3)cc1 do in these assays?
F508del corr: 0.3; PGC1a acetyl inh: 7.5; PAX8 reporter: 98.2*; EWS-Fli block: 23.8; HIV Env fusion: -10.2[16.7 µM]

How did C[C@@H]1CCCCO[C@H](CN(C)CC2CCCCC2)[C@H](C)CN([C@@H](C)CO)C(=O)c2cc(NC(=O)Nc3ccc(C(F)(F)F)cc3)ccc2O1 do in these assays?
F508del corr: -2.5; PGC1a acetyl inh: 0.2; PAX8 reporter: -11.1; EWS-Fli block: 81.2*; FN deposit inh: 6.3; HIV Env fusion: 29.6[16.7 µM]
